Assay results from ChEMBL document CHEMBL5058577, “EUbOPEN Chemogenomics Library 2 (Multiplex)” (2022).

Test system: U2OS
Assay: Multiplex assay against U2OS
Assay type: toxicity, cell-based
Conditions: human
How it was run: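 Values for tubulin, mitochondrial-mass and membrane-permeability phenotypes are per cents of cells with healthy nuclei. These cells were identified by CellPathfinder machine-learning gating of live cells that had been stained at seeding with Hoechst33342, BioTracker Green Microtubule Cytoskeleton Dye, MitoTracker Red and Annexin V Alexa Fluor 680 and imaged on a CQ1 microscope at 37°C and 5% CO2 after compound addition. The gating first set Hoechst high-intensity objects apart from normal cells, then split normal cells into healthy, pyknosed or fragmented nuclei, and pyknosed cells into mitotic or apoptotic.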

[1] = 12 h, 1 µM, compound concentration 1 uM, replicate 1
[2] = 12 h, 1 µM, compound concentration 1 uM, replicate 2
[3] = 12 h, 10 µM, compound concentration 10 uM, replicate 1
[4] = 12 h, 10 µM, compound concentration 10 uM, replicate 2
[5] = 24 h, 1 µM, compound concentration 1 uM, replicate 1
[6] = 24 h, 1 µM, compound concentration 1 uM, replicate 2
[7] = 24 h, 10 µM, compound concentration 10 uM, replicate 1
[8] = 24 h, 10 µM, compound concentration 10 uM, replicate 2
[9] = 48 h, 1 µM, compound concentration 1 uM, replicate 1
[10] = 48 h, 1 µM, compound concentration 1 uM, replicate 2
[11] = 48 h, 10 µM, compound concentration 10 uM, replicate 1
[12] = 48 h, 10 µM, compound concentration 10 uM, replicate 2

CC(C)c1noc(N2CCC(COc3ccc(-c4ccc(S(C)(=O)=O)cc4)nc3)CC2)n1 [GSK-1292263]
Population Apoptotic (%) [1]: 72% | Population Fragmented Nuclei (%) [1]: 27% | Population Healthy Nuclei (%) [1]: 62% | Population Hoechst High Intensity Objects (%) [1]: 2% | Population Membrane Permeable-Phenotype (%) [1]: 3% | Population Mitochondria Different-Phenotype (%) [1]: 2% | Population Mitotic Cells (%) [1]: 27% | Population Normal (%) [1]: 97% | Population Pyknosed Nuclei (%) [1]: 10% | Population Tubulin-Different-Phenotype (%) [1]: 0% | Total Cell Count [1]: 177 | Population Apoptotic (%) [2]: 100% | Population Fragmented Nuclei (%) [2]: 16% | Population Healthy Nuclei (%) [2]: 77% | Population Hoechst High Intensity Objects (%) [2]: 1% | Population Membrane Permeable-Phenotype (%) [2]: 4% | Population Mitochondria Different-Phenotype (%) [2]: 0% | Population Mitotic Cells (%) [2]: 0% | Population Normal (%) [2]: 98% | Population Pyknosed Nuclei (%) [2]: 5% | Population Tubulin-Different-Phenotype (%) [2]: 2% | Total Cell Count [2]: 114 | Population Apoptotic (%) [3]: 90% | Population Fragmented Nuclei (%) [3]: 31% | Population Healthy Nuclei (%) [3]: 60% | Population Hoechst High Intensity Objects (%) [3]: 2% | Population Membrane Permeable-Phenotype (%) [3]: 10% | Population Mitochondria Different-Phenotype (%) [3]: 6% | Population Mitotic Cells (%) [3]: 10% | Population Normal (%) [3]: 97% | Population Pyknosed Nuclei (%) [3]: 7% | Population Tubulin-Different-Phenotype (%) [3]: 6% | Total Cell Count [3]: 262 | Population Apoptotic (%) [4]: 100% | Population Fragmented Nuclei (%) [4]: 20% | Population Healthy Nuclei (%) [4]: 73% | Population Hoechst High Intensity Objects (%) [4]: 0% | Population Mitochondria Different-Phenotype (%) [4]: 8% | Population Mitotic Cells (%) [4]: 0% | Population Normal (%) [4]: 100% | Population Pyknosed Nuclei (%) [4]: 5% | Total Cell Count [4]: 134 | Population Apoptotic (%) [5]: 63% | Population Fragmented Nuclei (%) [5]: 32% | Population Healthy Nuclei (%) [5]: 57% | Population Hoechst High Intensity Objects (%) [5]: 1% | Population Membrane Permeable-Phenotype (%) [5]: 5% | Population Mitochondria Different-Phenotype (%) [5]: 2% | Population Mitotic Cells (%) [5]: 36% | Population Normal (%) [5]: 98% | Population Pyknosed Nuclei (%) [5]: 9% | Population Tubulin-Different-Phenotype (%) [5]: 3% | Total Cell Count [5]: 236 | Population Apoptotic (%) [6]: 66% | Population Fragmented Nuclei (%) [6]: 15% | Population Healthy Nuclei (%) [6]: 77% | Population Hoechst High Intensity Objects (%) [6]: 0% | Population Membrane Permeable-Phenotype (%) [6]: 2% | Population Mitotic Cells (%) [6]: 33% | Population Normal (%) [6]: 99% | Population Pyknosed Nuclei (%) [6]: 6% | Population Tubulin-Different-Phenotype (%) [6]: 1% | Total Cell Count [6]: 145 | Population Apoptotic (%) [7]: 92% | Population Fragmented Nuclei (%) [7]: 25% | Population Healthy Nuclei (%) [7]: 65% | Population Hoechst High Intensity Objects (%) [7]: 0% | Population Membrane Permeable-Phenotype (%) [7]: 10% | Population Mitochondria Different-Phenotype (%) [7]: 3% | Population Mitotic Cells (%) [7]: 7% | Population Normal (%) [7]: 99% | Population Pyknosed Nuclei (%) [7]: 9% | Population Tubulin-Different-Phenotype (%) [7]: 3% | Total Cell Count [7]: 284 | Population Apoptotic (%) [8]: 66% | Population Fragmented Nuclei (%) [8]: 15% | Population Healthy Nuclei (%) [8]: 75% | Population Hoechst High Intensity Objects (%) [8]: 2% | Population Membrane Permeable-Phenotype (%) [8]: 6% | Population Mitochondria Different-Phenotype (%) [8]: 5% | Population Mitotic Cells (%) [8]: 33% | Population Normal (%) [8]: 97% | Population Pyknosed Nuclei (%) [8]: 8% | Population Tubulin-Different-Phenotype (%) [8]: 2% | Total Cell Count [8]: 143 | Population Apoptotic (%) [9]: 77% | Population Fragmented Nuclei (%) [9]: 23% | Population Healthy Nuclei (%) [9]: 69% | Population Hoechst High Intensity Objects (%) [9]: 2% | Population Membrane Permeable-Phenotype (%) [9]: 3% | Population Mitochondria Different-Phenotype (%) [9]: 3% | Population Mitotic Cells (%) [9]: 22% | Population Normal (%) [9]: 97% | Population Pyknosed Nuclei (%) [9]: 6% | Population Tubulin-Different-Phenotype (%) [9]: 2% | Total Cell Count [9]: 339 | Population Apoptotic (%) [10]: 90% | Population Fragmented Nuclei (%) [10]: 15% | Population Healthy Nuclei (%) [10]: 74% | Population Hoechst High Intensity Objects (%) [10]: 1% | Population Membrane Permeable-Phenotype (%) [10]: 6% | Population Mitochondria Different-Phenotype (%) [10]: 2% | Population Mitotic Cells (%) [10]: 10% | Population Normal (%) [10]: 98% | Population Pyknosed Nuclei (%) [10]: 10% | Population Tubulin-Different-Phenotype (%) [10]: 1% | Total Cell Count [10]: 201 | Population Apoptotic (%) [11]: 87% | Population Fragmented Nuclei (%) [11]: 22% | Population Healthy Nuclei (%) [11]: 68% | Population Hoechst High Intensity Objects (%) [11]: 4% | Population Membrane Permeable-Phenotype (%) [11]: 6% | Population Mitochondria Different-Phenotype (%) [11]: 2% | Population Mitotic Cells (%) [11]: 12% | Population Normal (%) [11]: 95% | Population Pyknosed Nuclei (%) [11]: 9% | Population Tubulin-Different-Phenotype (%) [11]: 2% | Total Cell Count [11]: 354 | Population Apoptotic (%) [12]: 83% | Population Fragmented Nuclei (%) [12]: 12% | Population Healthy Nuclei (%) [12]: 77% | Population Hoechst High Intensity Objects (%) [12]: 1% | Population Membrane Permeable-Phenotype (%) [12]: 5% | Population Mitochondria Different-Phenotype (%) [12]: 4% | Population Mitotic Cells (%) [12]: 16% | Population Normal (%) [12]: 98% | Population Tubulin-Different-Phenotype (%) [12]: 4% | Total Cell Count [12]: 189
